Series [1] concerns Mus musculus. The series is described as follows: Effect on weight change in BALB/c mouse at 100 mg/kg/day, po once daily for 5 days measured after 18 hrs of final treatment. Format: ADME, organism-based. The note with it: in vivo. Set-up: route oral. A digest of the protocol: (§1)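 Uninfected toxicity-control BALB/c mice, 3 per dose, were dosed orally on the same schedule as infected groups. Each mouse was weighed before treatment and 18 h after the last dose. Weight change is the difference. Mice were watched for overt toxicity and death for 21 days.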

Series [2] deals with Mus musculus. The series is described as follows: Toxicity in BALB/c mouse assessed as survival at 3 mg/kg/day, po once daily. The following applies: in vivo. Format: organism-based. Set-up: route oral. A digest of the protocol:
(§2)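 Uninfected female BALB/c toxicity controls (18–21 g), 3 mice per dose, were run in parallel with the infection studies and received 5-day oral treatment. Body weight was taken before treatment and 18 h after the last dose.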

Series [3] concerns Mus musculus. In words: Effect on weight change in BALB/c mouse at 300 mg/kg/day, po once daily for 5 days measured after 18 hrs of final treatment. Format: ADME, organism-based. Set-up: route oral. The following applies: in vivo. A digest of the protocol:
as §1

For series [4], the system named is Mus musculus. In words: Effect on weight change in BALB/c mouse at 30 mg/kg/day, po twice daily for 5 days measured after 18 hrs of final treatment. Format: ADME, organism-based. Set-up: route oral. The following applies: in vivo. A digest of the protocol:
as §1

Series [5] concerns Mus musculus. The series is described as follows: Toxicity in BALB/c mouse assessed as survival at 10 mg/kg/day, po twice daily. Set-up: route oral. The following applies: in vivo. Format: organism-based. In a few lines:
as §2

Series [6] has as its system Mus musculus. The series is described as follows: Toxicity in BALB/c mouse assessed as survival at 30 mg/kg/day, po once daily. Set-up: route oral. Format: organism-based. The following applies: in vivo. A digest of the protocol: as §2
Series [7] concerns Mus musculus. In words: Effect on weight change in BALB/c mouse at 30 mg/kg/day, po once daily for 5 days measured after 18 hrs of final treatment. Format: ADME, organism-based. The note with it: in vivo. Set-up: route oral. In a few lines: as §1
The test system of series [8] is Mus musculus. The series is described as follows: Toxicity in BALB/c mouse assessed as survival at 300 mg/kg/day, po qid for 5 days. Type of series: organism-based. Set-up: route oral. The following applies: in vivo, 120 h. In a few lines:
as §2

Series [9] deals with Mus musculus. The series is described as follows: Effect on weight change in BALB/c mouse at 10 mg/kg/day, po once daily for 5 days measured after 18 hrs of final treatment. Type of series: ADME, organism-based. Set-up: route oral. The following applies: in vivo. In a few lines: as §1
The subject of series [10] is Mus musculus. In words: Toxicity in BALB/c mouse assessed as survival at 100 mg/kg/day, po twice daily. Format: organism-based. Set-up: route oral. The following applies: in vivo. A digest of the protocol:
as §2

In series [11] the test system is Mus musculus. In words: Effect on weight change in BALB/c mouse at 300 mg/kg/day, po twice daily for 5 days measured after 18 hrs of final treatment. Type of series: ADME, organism-based. Set-up: route oral. The following applies: in vivo. In a few lines: as §1
The test system of series [12] is Mus musculus. In words: Toxicity in BALB/c mouse assessed as survival at 100 mg/kg/day, po qid for 5 days. Format: organism-based. Set-up: route oral. The note with it: in vivo, 120 h. In a few lines:
as §2

Series [13] concerns Mus musculus. The series is described as follows: Toxicity in BALB/c mouse assessed as survival at 30 mg/kg/day, po twice daily. Format: organism-based. Set-up: route oral. The following applies: in vivo. In a few lines: as §2
Series [14] concerns Mus musculus. In words: Toxicity in BALB/c mouse assessed as survival at 100 mg/kg/day, po once daily. Type of series: organism-based. Set-up: route oral. The following applies: in vivo. In a few lines: as §2
Series [15] concerns Mus musculus. In words: Toxicity in BALB/c mouse assessed as survival at 10 mg/kg/day, po once daily. Format: organism-based. The note with it: in vivo. Set-up: route oral. In a few lines:
as §2

The test system of series [16] is Mus musculus. In words: Effect on weight change in BALB/c mouse at 3 mg/kg/day, po once daily for 5 days measured after 18 hrs of final treatment. Set-up: route oral. Format: ADME, organism-based. The note with it: in vivo. A digest of the protocol:
as §1

Series [17] has as its system Mus musculus. The series is described as follows: Toxicity in BALB/c mouse assessed as survival at 33 mg/kg/day, po qid for 5 days. Format: organism-based. Set-up: route oral. The following applies: in vivo, 120 h. A digest of the protocol: as §2
For series [18], the system named is Mus musculus. The series is described as follows: Effect on weight change in BALB/c mouse at 100 mg/kg/day, po qid measured after 18 hrs of final treatment. Type of series: ADME, organism-based. The note with it: in vivo. Set-up: route oral. In a few lines: as §1
Series [19] relates to Mus musculus. In words: Effect on weight change in BALB/c mouse at 100 mg/kg/day, po twice daily for 5 days measured after 18 hrs of final treatment. Type of series: ADME, organism-based. Set-up: route oral. The following applies: in vivo. A digest of the protocol: as §1
Series [20] has as its system Mus musculus. The series is described as follows: Toxicity in BALB/c mouse assessed as survival at 300 mg/kg/day, po once daily. Type of series: organism-based. Set-up: route oral. The note with it: in vivo. In a few lines:
as §2

Series [21] deals with Mus musculus. In words: Effect on weight change in BALB/c mouse at 33 mg/kg/day, po qid measured after 18 hrs of final treatment. Format: ADME, organism-based. Set-up: route oral. The following applies: in vivo. In a few lines:
as §1

Series [22] relates to Mus musculus. The series is described as follows: Effect on weight change in BALB/c mouse at 10 mg/kg/day, po twice daily for 5 days measured after 18 hrs of final treatment. Type of series: ADME, organism-based. Set-up: route oral. The following applies: in vivo. In a few lines: as §1
Series [23] concerns Mus musculus. The series is described as follows: Toxicity in BALB/c mouse assessed as survival at 300 mg/kg/day, po twice daily. Set-up: route oral. The following applies: in vivo. Format: organism-based. A digest of the protocol: as §2
The test system of series [24] is Mus musculus. The series is described as follows: Toxicity in BALB/c mouse assessed as survival at 3 mg/kg/day, po twice daily. Format: organism-based. Set-up: route oral. The note with it: in vivo. In a few lines:
as §2

The nature of series [25]: Cytotoxicity against MDCK cells. Format: cell-based, Canis lupus familiaris. The note with it: dog. In a few lines: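 MDCK cells in MEM were exposed to eight test concentrations in half-log10 steps at 37°C. Untreated toxicity and normal-medium controls were included. CC50 was taken as the 50% cytotoxic concentration. Results are from two to five experiments.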
Series [26] relates to Mus musculus. In words: Effect on weight change in BALB/c mouse at 3 mg/kg/day, po twice daily for 5 days measured after 18 hrs of final treatment. Format: ADME, organism-based. Set-up: route oral. The note with it: in vivo. In a few lines: as §1
In series [27] the test system is Mus musculus. The series is described as follows: Effect on weight change in BALB/c mouse at 300 mg/kg/day, po qid measured after 18 hrs of final treatment. Set-up: route oral. Type of series: ADME, organism-based. The following applies: in vivo. A digest of the protocol:
as §1

In series [28] the test system is Influenza A virus. In words: Inhibition of influenza A virus (A/duck/Minnesota/1525/1981 (H5N1)) replication in MDCK cells by virus yield reduction assay. Type of series: functional.
The subject of series [29] is Influenza A virus. In words: Inhibition of Influenza A virus (A/gull/Pennsylvania/4175/83 (H5N1)) replication in MDCK cells by virus yield reduction assay. Format: functional.

The structures appear in SMILES notation. Where only a bound is given, the exact number is not on record here.

From ChEMBL document CHEMBL1142087 (Antimicrob Agents Chemother, 2007) come the findings set out here.

As for `NC(=O)c1nc(F)c[nH]c1=O` [FAVIPIRAVIR], the Activity in series [1] is 0.4 g; in series [2], “Non-toxic”; in series [3], 0.4 g; in series [4] it was 0.1 g; in [5], “Non-toxic”; in series [6], “Non-toxic”. For the same molecule, the Activity in series [7] was 0.7 g; in [8], “Non-toxic”; in [9], 0.6 g; in series [10] it was “Non-toxic”; in series [11] it was 0.2 g; in [12] it was “Non-toxic”. The Activity result in [13] is on record as “Non-toxic”; in [14], “Non-toxic”; in series [15], “Non-toxic”; in [16] it was 0.3 g; in series [17] it was “Non-toxic”; in [18], 1.1 g. For the same molecule, the Activity in [19] was 1 g; in series [20] it was “Non-toxic”; in series [21] it was 0.2 g; in series [22], 0.1 g; in series [23], “Non-toxic”; in series [24], “Non-toxic”. In addition, the Activity is 0.8 g in series [26] and 0.6 g in series [27]. In series [25], the CC50 was above 0.641 mM.
With `NC(=O)c1ncn([C@@H]2O[C@H](CO)[C@@H](O)[C@H]2O)n1` [RIBAVIRIN], the figures for the concentration for an effect of 90% (EC90) in series [28] and in [29] were 20.1 µM and 32 µM, respectively. In [25], this molecule came in with a CC50 of 2.34 mM.
For `CC(=O)N[C@H]1[C@H]([C@H](O)[C@H](O)CO)OC(C(=O)O)=C[C@@H]1NC(=N)N` [ZANAMIVIR] the same measures were 0.96 µM, 1.23 µM and above 3.61 mM.

Usually CC50 stands for the concentration giving 50% cytotoxicity. The term EC90 denotes the concentration needed for an effect of 90%. Read a high EC90 as a need for much substance.
